Hits are enriched below; roughly 3.3% of the tested compounds scored in any of these assays.
5-HT1A blocker – blocks the human serotonin 5-HT1a receptor; P08908; CHO 5-HT1a Ga15 NFAT-bla reporter, antagonist mode; inhibition, % at 10 µM; hit rate 0.68% among 62,000; AID 612;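 active = inhibition above the mean of all tested compounds plus 3 SD, cut at about 43% in these data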;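 also: receptor stimulated by 5-CT agonist at 100 nM near EC80; beta-lactamase reporter measured by ratiometric fluorescence of a cleavable substrate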
Target sequence (P08908 whole entry, looked up): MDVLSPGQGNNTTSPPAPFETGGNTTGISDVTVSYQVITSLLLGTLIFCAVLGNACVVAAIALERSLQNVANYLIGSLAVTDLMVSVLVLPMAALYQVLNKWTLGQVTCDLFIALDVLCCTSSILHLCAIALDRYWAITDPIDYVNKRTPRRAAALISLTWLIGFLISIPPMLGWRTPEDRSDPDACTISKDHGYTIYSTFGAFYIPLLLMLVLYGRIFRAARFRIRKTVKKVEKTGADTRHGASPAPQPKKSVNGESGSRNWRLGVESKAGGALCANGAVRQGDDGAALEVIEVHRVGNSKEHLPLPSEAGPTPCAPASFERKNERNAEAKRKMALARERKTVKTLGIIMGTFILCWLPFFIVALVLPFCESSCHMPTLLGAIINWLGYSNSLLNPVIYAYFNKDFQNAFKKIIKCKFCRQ
HEK293 NFkB inh – inhibitors of the PMA/ionomycin-induced NF-kB reporter in HEK293 cells; hit rate 0.21% among 62,000; HEK-293 NF-kB luciferase reporter, luminescence; inhibition, % at 3 µM; AID 465;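 active = inhibition above the mean of all tested compounds plus 3 SD, cut at about 40% in these data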;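 also: 0% = stimulated DMSO wells and 100% = 10 µM reference inhibitor 5653914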
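System: NF-kB luciferase reporter HEK-293 cells | Replication: Single test | Control set: DMSO vs reference inhibitor | Evaluation: % inhibition | Schedule: 1 h pretreatment, 16 h stimulation, 37 °C | Probe or stimulus: PMA with ionomycin | Compound dosing: One dose, 3 µM | Detection: Luciferase luminescence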
HTR1E antagonist – 5-HT1E (human) receptor antagonism; P28566; CHO 5-HT1E Ga15 NFAT-bla reporter, FRET, antagonist; inhibition, % at 6 µM; hit rate 0.99% among 65,000;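 active = inhibition above a set limit, the mean inhibition across every tested compound plus 3 SD, cut at about 29% in these data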;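 also: signal is the 460 over 535 nm emission ratio of beta-lactamase substrate; 0% = agonist plus DMSO wells and 100% = wells without agonist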
5HT1E ag – 5-HT1E (human) receptor agonism | P28566 | CHO 5-HT1E Ga15 NFAT-bla reporter, FRET; 0% DMSO wells, 100% control agonist wells | activation, % at 6 µM | hit rate 0.69% among 65,000;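 active = activation above a set limit, the screen-wide mean activation plus 3 SD, cut at about 8.5% in these data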;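 also: 100% = positive control agonist at 1 µM giving full maximal response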
Jurkat viability – cytotoxic compounds reducing Jurkat cell viability; Jurkat E6.1 viability, ATP luminescence, 48 h; inhibition, % at 4 µM; hit rate 1.2% among 56,000; AID 463;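 active = inhibition above the mean inhibition of all tested compounds plus 3 SD, cut at about 28% in these data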
HTR1A agonist – 5-HT1a (human) receptor agonism | P08908 | CHO 5-HT1a Ga15 NFAT-bla reporter, FRET ratio; 0% basal, 100% maximal reference agonist | activation, % at 10 µM | hit rate 0.56% among 65,000;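 active = activation above the screen-wide mean activation plus 3 SD, cut at about 19% in these data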;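 also: 0% = DMSO wells and 100% = 5-CT at EC100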
* = called active by the depositor.

How did COc1ccccc1C1C=C(c2ccc(C)cc2)Nc2nnnn21 (centres undefined) do in these assays?
5-HT1A blocker: 5; HEK293 NFkB inh: -2; HTR1E antagonist: 11; 5HT1E ag: 0; Jurkat viability: 36*; HTR1A agonist: 1

How did COCCNc1nc2c(c(=O)n(C)c(=O)n2C)n1Cc1cccc(C)c1 do in these assays?
5-HT1A blocker: -10; HEK293 NFkB inh: 8; HTR1E antagonist: 0; 5HT1E ag: 1; Jurkat viability: 28*; HTR1A agonist: 1

Results for COc1ccc(-c2cc(C(F)(F)F)nc(N3CCN(C)CC3)n2)cc1 ?
5-HT1A blocker: -1; HEK293 NFkB inh: 13; HTR1E antagonist: -2; 5HT1E ag: 18*; HTR1A agonist: 5

Results for COc1ccc2nc(NC(=O)c3cccc(OCc4c(C)noc4C)c3)sc2c1 ?
5-HT1A blocker: 2; HEK293 NFkB inh: 18; HTR1E antagonist: 21; 5HT1E ag: 0; Jurkat viability: 70*; HTR1A agonist: -1

What do the screens show for `Cc1nc(N2CCN(Cc3nc4ccccc4[nH]3)CC2)c2oc3ccccc3c2n1`?
5-HT1A blocker: 11; HEK293 NFkB inh: 0; HTR1E antagonist: 31*; 5HT1E ag: 28*; HTR1A agonist: 3

What do the screens show for `Fc1ccc(CSc2ncnc3c2oc2ccccc23)cc1`?
5-HT1A blocker: -7; HEK293 NFkB inh: 7; HTR1E antagonist: 0; 5HT1E ag: 1; Jurkat viability: -2; HTR1A agonist: 1

Results for c1ccc2[nH]c(CSc3ncnc4c3oc3ccccc34)nc2c1 ?
5-HT1A blocker: 21; HEK293 NFkB inh: 22; HTR1E antagonist: 38*; 5HT1E ag: 0; Jurkat viability: 8; HTR1A agonist: 0

How did O=C(Cn1ccc2ccccc2c1=O)NCCC(=O)NC1CCN(Cc2ccccc2)CC1 do in these assays?
5-HT1A blocker: -10; HEK293 NFkB inh: 4; HTR1E antagonist: 0; 5HT1E ag: 11*; Jurkat viability: -5; HTR1A agonist: 0

What do the screens show for `COCCN1CCN(c2c(C)c(C)nc3cc(-c4cccc(OC)c4)nn23)CC1`?
5-HT1A blocker: 3; HEK293 NFkB inh: 8; HTR1E antagonist: 2; 5HT1E ag: 0; HTR1A agonist: 1

What do the screens show for `CCC(=O)N1CCN(c2ccc(NC(=O)c3cc4ccccc4o3)cc2Cl)CC1`?
5-HT1A blocker: 31; HEK293 NFkB inh: 12; HTR1E antagonist: 36*; 5HT1E ag: 0; Jurkat viability: 23; HTR1A agonist: 1

What do the screens show for `CCOc1ccc(OCc2cccc(C(=O)N3CCOCC3)c2)cc1`?
5-HT1A blocker: 1; HEK293 NFkB inh: 50*; HTR1E antagonist: 1; 5HT1E ag: 0; Jurkat viability: 0; HTR1A agonist: 0

How did Cc1ccc(C(=O)OCc2nnc(-c3ccccc3)o2)o1 do in these assays?
5-HT1A blocker: 8; HEK293 NFkB inh: 6; HTR1E antagonist: 0; 5HT1E ag: 0; Jurkat viability: 4; HTR1A agonist: -2

What do the screens show for `CC(C)Oc1cc(O)c2c(=O)c(-c3ccc(O)cc3)coc2c1`?
5-HT1A blocker: 11; HEK293 NFkB inh: -52; HTR1E antagonist: 4; 5HT1E ag: 1; Jurkat viability: 99*; HTR1A agonist: -1

What do the screens show for `COc1ccc(OC)c(C2=Nn3c(nnc3-c3ccncc3)SC2)c1`?
5-HT1A blocker: -10; HEK293 NFkB inh: 3; HTR1E antagonist: 16; 5HT1E ag: 1; HTR1A agonist: 3

What do the screens show for `COc1ccc(CCNC(=O)Cn2cnc3c(cnn3-c3ccccc3Cl)c2=O)cc1OC`?
5-HT1A blocker: -8; HEK293 NFkB inh: 10; HTR1E antagonist: -8; 5HT1E ag: 0; Jurkat viability: -3; HTR1A agonist: 0

Results for Cc1cc(NC(c2cccnc2)c2ccc3cccnc3c2O)no1 (centres undefined) ?
5-HT1A blocker: 17; HEK293 NFkB inh: 2; HTR1E antagonist: 27; 5HT1E ag: -1; Jurkat viability: 37*; HTR1A agonist: -1

What do the screens show for `Cc1sc(NC(=O)c2ccco2)nc1-c1ccc2c(c1)CC(C)N2C(=O)C1CC1` (centres undefined)?
5-HT1A blocker: 7; HEK293 NFkB inh: 7; HTR1E antagonist: 5; 5HT1E ag: 0; Jurkat viability: 64*; HTR1A agonist: 1

How did CC(=O)Nc1ccccc1N(C)S(=O)(=O)c1ccc(C)cc1 do in these assays?
5-HT1A blocker: 7; HEK293 NFkB inh: 18; HTR1E antagonist: 6; 5HT1E ag: 0; Jurkat viability: 45*; HTR1A agonist: 0

What do the screens show for `Cc1cc(C(C)(C)C)c(O)c(C)c1CC1=NCCN1`?
HTR1E antagonist: 4; 5HT1E ag: 76*; HTR1A agonist: 81*

Results for CCCOc1ccc(N2C(=O)CC(N3CCN(c4nc5ccccc5s4)CC3)C2=O)cc1 (centres undefined) ?
5-HT1A blocker: -18; HEK293 NFkB inh: 16; HTR1E antagonist: -18; 5HT1E ag: 4; Jurkat viability: -2; HTR1A agonist: 1

How did O=C1c2[nH]nc(-c3ccccc3O)c2C(c2ccc(F)cc2)N1Cc1ccco1 (centres undefined) do in these assays?
5-HT1A blocker: 53*; HEK293 NFkB inh: 14; HTR1E antagonist: -4; 5HT1E ag: 0; Jurkat viability: 4; HTR1A agonist: 5

What do the screens show for `CCNc1nc(NC(C)C)nc(N(C#N)Cc2ccccc2)n1`?
5-HT1A blocker: -18; HEK293 NFkB inh: -1; HTR1E antagonist: 20; 5HT1E ag: 1; Jurkat viability: 3; HTR1A agonist: 2

What do the screens show for `CCOc1ccc(N(CC(=O)O)S(=O)(=O)c2ccc(F)cc2)cc1`?
5-HT1A blocker: 2; HEK293 NFkB inh: -1; HTR1E antagonist: 20; 5HT1E ag: -1; Jurkat viability: 12; HTR1A agonist: 74*

Results for COCc1c(C(=O)OCC(=O)c2c(N)n(CC(C)C)c(=O)n(C)c2=O)oc2ccccc12 ?
5-HT1A blocker: 28; HEK293 NFkB inh: 15; HTR1E antagonist: 4; 5HT1E ag: 0; Jurkat viability: 14; HTR1A agonist: 3

Results for NC(=O)Cc1c[nH]c2cccc(O)c12 ?
5-HT1A blocker: 0; HEK293 NFkB inh: 24; HTR1E antagonist: -9; 5HT1E ag: 1; Jurkat viability: -9; HTR1A agonist: 0

Results for Cc1ccc(C)c(-c2nnc(OCC(=O)Nc3cc(C)on3)c3ccccc23)c1 ?
5-HT1A blocker: 22; HEK293 NFkB inh: 19; HTR1E antagonist: 5; 5HT1E ag: 0; Jurkat viability: 1; HTR1A agonist: -2

What do the screens show for `Cc1nc2ccccc2c2oc(C(=O)NCc3ccccn3)cc12`?
5-HT1A blocker: 1; HEK293 NFkB inh: 29; HTR1E antagonist: -1; 5HT1E ag: 0; Jurkat viability: 9; HTR1A agonist: 34*
